Source: ChEMBL document CHEMBL3272134, “Diastereoisomers of 5,10-methylene-5,6,7,8-tetrahydropteroyl-D-glutamic acid” (J Med Chem, 1977)
Values belong to the molecule of their own block, whether it stands above or below them. The source made the active and inactive calls. The rule behind the calls is not given here.

Key:
[1] = molecular target: T1, Thymidylate synthase (Lactobacillus casei) (UniProt P00469); experiment: Inhibition of Lactobacillus casei thymidylate synthetase at 1.7 x 10^-6 M relative to control; conditions: Lacticaseibacillus casei
T1 sequence (whole entry): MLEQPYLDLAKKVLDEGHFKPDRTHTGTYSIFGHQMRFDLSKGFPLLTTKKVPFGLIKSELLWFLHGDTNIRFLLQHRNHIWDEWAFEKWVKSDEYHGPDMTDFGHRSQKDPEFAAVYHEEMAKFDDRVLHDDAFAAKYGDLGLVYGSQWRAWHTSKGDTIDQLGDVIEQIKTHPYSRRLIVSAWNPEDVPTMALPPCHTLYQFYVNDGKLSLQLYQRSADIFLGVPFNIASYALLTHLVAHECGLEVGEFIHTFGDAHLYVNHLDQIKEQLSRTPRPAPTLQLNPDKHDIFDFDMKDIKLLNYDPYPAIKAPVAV

[2] = molecular target: T1, Thymidylate synthase (Lactobacillus casei); experiment: Inhibition of Lactobacillus casei thymidylate synthetase using dl-5,10-Methylene tetrahydropteroyl-L-glutamate as substrate at 1 x 10^-4 M by spectrophotometric analysis; conditions: Lacticaseibacillus casei
[3] = molecular target: T1, Thymidylate synthase (Lactobacillus casei); experiment: Inhibition of Lactobacillus casei thymidylate synthetase using dl-5,10-Methylene tetrahydropteroyl-L-glutamate as substrate at 1 x 10^-4 M relative to control; conditions: Lacticaseibacillus casei
[4] = molecular target: T1, Thymidylate synthase (Lactobacillus casei); experiment: Inhibition of Lactobacillus casei thymidylate synthetase using dl-5,10-Methylene tetrahydropteroyl-L-glutamate as substrate at 9.2 x 10^-5 M by spectrophotometric analysis; conditions: Lacticaseibacillus casei
[5] = molecular target: T1, Thymidylate synthase (Lactobacillus casei); experiment: Inhibition of Lactobacillus casei thymidylate synthetase using dl-5,10-Methylene tetrahydropteroyl-L-glutamate as substrate at 9.2 x 10^-5 M relative to control; conditions: Lacticaseibacillus casei
[6] = molecular target: T1, Thymidylate synthase (Lactobacillus casei); experiment: Activity of Lactobacillus casei thymidylate synthetase assessed as release of [3H] from [5-3H]-deoxyuridine 5' phosphate at 3 x 10^-4 M; conditions: Lacticaseibacillus casei
[7] = molecular target: T1, Thymidylate synthase (Lactobacillus casei); experiment: Activity of Lactobacillus casei thymidylate synthetase at 3 x 10^-4 M by spectrophotometric analysis; conditions: Lacticaseibacillus casei
Pediococcus [8] = experiment: Induction of growth of Pediococcus cerevisiae ATCC 8081 up to 5 ug/mL; assay type: functional
Lacticaseibacillus casei [9] = experiment: Induction of growth of Lactobacillus casei ATCC 7469 up to 5 ug/mL; assay type: functional, organism-based
Lacticaseibacillus casei [10] = experiment: Growth inhibition of Lactobacillus casei ATCC 7469 up to 5 ug/mL; assay type: functional, organism-based
Outline: (§1)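 Media were as follows. L. casei ATCC 7469 was grown on folate assay broth with folate at 1 ng/mL. P. cerevisiae ATCC 8081 was grown on CF assay medium with dl-5-formyltetrahydrofolate at 1 ng/mL. S. faecium ATCC 8043 was grown on Flynn medium with folate at 1 ng/mL.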

Pediococcus [11] = experiment: Growth inhibition of Pediococcus cerevisiae ATCC 8081 up to 5 ug/mL; assay type: functional; outline: as §1
Enterococcus faecium [12] = experiment: Induction of growth of Streptococcus faecium ATCC 8043 up to 5 ug/mL; assay type: functional, organism-based
Enterococcus faecium [13] = experiment: Growth inhibition of Streptococcus faecium ATCC 8043 up to 5 ug/mL; assay type: functional, organism-based; outline: as §1
[14] = molecular target: T1, Thymidylate synthase (Lactobacillus casei); experiment: Activity of Lactobacillus casei thymidylate synthetase at 7 x 10^-5 M by spectrophotometric analysis; conditions: Lacticaseibacillus casei
[15] = molecular target: T1, Thymidylate synthase (Lactobacillus casei); experiment: Inhibition of Lactobacillus casei thymidylate synthetase using dl-5,10-Methylene tetrahydropteroyl-L-glutamate as substrate at 3.3 x 10^-5 M by spectrophotometric analysis; conditions: Lacticaseibacillus casei
[16] = molecular target: T1, Thymidylate synthase (Lactobacillus casei); experiment: Inhibition of Lactobacillus casei thymidylate synthetase using dl-5,10-Methylene tetrahydropteroyl-L-glutamate as substrate at 3.3 x 10^-5 M relative to control; conditions: Lacticaseibacillus casei
[17] = molecular target: T1, Thymidylate synthase (Lactobacillus casei); experiment: Inhibition of Lactobacillus casei thymidylate synthetase using l-5,10-Methylene tetrahydropteroyl-L-glutamate as substrate at 6.3 x 10^-5 M by spectrophotometric analysis; conditions: Lacticaseibacillus casei
[18] = molecular target: T1, Thymidylate synthase (Lactobacillus casei); experiment: Inhibition of Lactobacillus casei thymidylate synthetase using l-5,10-Methylene tetrahydropteroyl-L-glutamate as substrate at 6.3 x 10^-5 M relative to control; conditions: Lacticaseibacillus casei
[19] = molecular target: T1, Thymidylate synthase (Lactobacillus casei); experiment: Inhibition of Lactobacillus casei thymidylate synthetase using dl-5,10-Methylene tetrahydropteroyl-L-glutamate as substrate at 2.4 x 10^-5 M relative to control; conditions: Lacticaseibacillus casei
[20] = molecular target: T1, Thymidylate synthase (Lactobacillus casei); experiment: Activity of Lactobacillus casei thymidylate synthetase at 4.5 x 10^-5 M by spectrophotometric analysis; conditions: Lacticaseibacillus casei
[21] = molecular target: T1, Thymidylate synthase (Lactobacillus casei); experiment: Activity of Lactobacillus casei thymidylate synthetase assessed as release of [3H] from [5-3H]-deoxyuridine 5' phosphate at 4.5 x 10^-5 M; conditions: Lacticaseibacillus casei
[22] = molecular target: Dihydrofolate reductase (Lactobacillus casei) (UniProt P00381); experiment: Inhibition of Lactobacillus casei dihydrofolate reductase using 7,8-Dihydropteroyl-L-glutamate as substrate at 1.5 x 10^-5 M by spectrophotometric analysis; conditions: Lacticaseibacillus casei
[23] = molecular target: Dihydrofolate reductase (Lactobacillus casei) (UniProt P00381); experiment: Inhibition of Lactobacillus casei dihydrofolate reductase using 7,8-Dihydropteroyl-L-glutamate as substrate at 1.5 x 10^-5 M relative to control; conditions: Lacticaseibacillus casei
[24] = molecular target: T1, Thymidylate synthase (Lactobacillus casei); experiment: Inhibition of Lactobacillus casei thymidylate synthetase using dl-5,10-Methylene tetrahydropteroyl-L-glutamate as substrate at 2.4 x 10^-5 M by spectrophotometric analysis; conditions: Lacticaseibacillus casei
[25] = molecular target: T1, Thymidylate synthase (Lactobacillus casei); experiment: Inhibition of Lactobacillus casei thymidylate synthetase using dl-5,10-Methylene tetrahydropteroyl-L-glutamate as substrate at 1.3 x 10^-5 M by spectrophotometric analysis; conditions: Lacticaseibacillus casei
[26] = molecular target: T1, Thymidylate synthase (Lactobacillus casei); experiment: Inhibition of Lactobacillus casei thymidylate synthetase using dl-5,10-Methylene tetrahydropteroyl-L-glutamate as substrate at 1.3 x 10^-5 M relative to control; conditions: Lacticaseibacillus casei
[27] = substrate: Nc1nc(=O)c2c([nH]1)NCC1CN(c3ccc(C(=O)N[C@@H](CCC(=O)O)C(=O)O)cc3)CN21; experiment: Activity of Lactobacillus casei thymidylate synthetase by spectrophotometric analysis; conditions: Lacticaseibacillus casei

Sequence of Dihydrofolate reductase (Lactobacillus casei) (P00381 whole entry): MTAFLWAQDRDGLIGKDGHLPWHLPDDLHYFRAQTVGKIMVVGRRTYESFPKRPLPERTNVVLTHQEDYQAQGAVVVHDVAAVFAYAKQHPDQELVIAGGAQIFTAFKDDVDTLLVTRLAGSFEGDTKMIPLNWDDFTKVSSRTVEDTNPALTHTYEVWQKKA

Molecule: CN(Cc1ccc2nc(N)nc(O)c2c1)c1ccc(C(=O)N[C@@H](CCC(=O)O)C(=O)O)cc1
inhibition [1]: 83%

Molecule: Nc1nc(=O)c2c([nH]1)NCC(CNc1ccc(C(=O)N[C@@H](CCC(=O)O)C(=O)O)cc1)=N2
deltaOD [2]: 0.02 min⁻¹
inhibition [3]: 26%

Molecule: Nc1nc2c(c(=O)[nH]1)N=C(CNc1ccc(C(=O)N[C@H](CCC(=O)O)C(=O)O)cc1)CN2
deltaOD [4]: 0.027 min⁻¹
inhibition [5]: 10%

Molecule: Nc1nc2c(c(=O)[nH]1)N1CN(c3ccc(C(=O)N[C@H](CCC(=O)O)C(=O)O)cc3)CC1CN2 (mixture of isomers)
deltaOD [14]: 0 min⁻¹
Activity (Pediococcus [8]): inactive
deltaOD [15]: 0.03 min⁻¹
Activity (Lacticaseibacillus casei [9]): inactive
growth inhibition (GI) (Lacticaseibacillus casei [10]): inactive
inhibition [16]: 0%
growth inhibition (GI) (Pediococcus [11]): inactive
Activity (Enterococcus faecium [12]): inactive
growth inhibition (GI) (Enterococcus faecium [13]): inactive

Molecule: Nc1nc2c(c(=O)[nH]1)N1CN(c3ccc(C(=O)N[C@H](CCC(=O)O)C(=O)O)cc3)CC1CN2 (stereo in doubt; form 1)
inhibition [19]: 0%
deltaOD [20]: 0 min⁻¹
Activity (Pediococcus [8]): inactive
Activity [21]: < 2000 cpm
deltaOD [22]: 0.032 min⁻¹
inhibition [23]: 0%
deltaOD [24]: 0.03 min⁻¹
Activity (Lacticaseibacillus casei [9]): inactive
growth inhibition (GI) (Lacticaseibacillus casei [10]): inactive
growth inhibition (GI) (Pediococcus [11]): inactive
Activity (Enterococcus faecium [12]): inactive
growth inhibition (GI) (Enterococcus faecium [13]): inactive

B1: Thymidylate synthase (Lactobacillus casei), P00469 (protein)
chain: T1 sequence (whole entry)
Km [27]: 15 µM

Further lines, with some results ahead:

Activity [6]: 71000 cpm
deltaOD [7]: 0.03 min⁻¹
Molecule: Nc1nc(=O)c2c([nH]1)NCC1CN(c3ccc(C(=O)N[C@@H](CCC(=O)O)C(=O)O)cc3)CN21 (mixture of isomers)
Activity (Pediococcus [8]): inactive
Activity (Lacticaseibacillus casei [9]): inactive
growth inhibition (GI) (Lacticaseibacillus casei [10]): inactive
growth inhibition (GI) (Pediococcus [11]): inactive
Activity (Enterococcus faecium [12]): inactive
growth inhibition (GI) (Enterococcus faecium [13]): inactive

deltaOD [17]: 0.02 min⁻¹
inhibition [18]: 14%
Molecule: Nc1nc(=O)c2c([nH]1)NCC1CN(c3ccc(C(=O)N[C@@H](CCC(=O)O)C(=O)O)cc3)CN21 (stereo in doubt)
Activity (Pediococcus [8]): inactive
Activity (Lacticaseibacillus casei [9]): inactive
growth inhibition (GI) (Lacticaseibacillus casei [10]): inactive
growth inhibition (GI) (Pediococcus [11]): inactive
Activity (Enterococcus faecium [12]): inactive
growth inhibition (GI) (Enterococcus faecium [13]): inactive

deltaOD [20]: 0 min⁻¹
Activity [21]: < 2000 cpm
deltaOD [22]: 0.032 min⁻¹
inhibition [23]: 0%
deltaOD [25]: 0.03 min⁻¹
inhibition [26]: 0%
Molecule: Nc1nc2c(c(=O)[nH]1)N1CN(c3ccc(C(=O)N[C@H](CCC(=O)O)C(=O)O)cc3)CC1CN2 (stereo in doubt; form 2)
Activity (Pediococcus [8]): inactive
Activity (Lacticaseibacillus casei [9]): inactive
growth inhibition (GI) (Lacticaseibacillus casei [10]): inactive
growth inhibition (GI) (Pediococcus [11]): inactive
Activity (Enterococcus faecium [12]): inactive
growth inhibition (GI) (Enterococcus faecium [13]): inactive
